Test results published in ChEMBL document CHEMBL5715950, “Characterization of molecular and cellular functions of the cyclin-dependent kinase CDK9 using a novel specific inhibitor” (Br J Pharmacol, 2014).
Calls of active or inactive are those of the source. The calls are words filed in the database; no cut-off is given here.

Columns and labels:
HEK-293T = experiment: Inhibition of transcription in human HEK293T cells nuclear extract fused with Gal4-VP16 at 10 uM in presence of ATP and KCL by phosphorimaging analysis; assay type: functional, subcellular; details: Nucleus
Method in brief: (§1)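 In vitro transcription from the adenovirus core promoter (Gal-ML, 380 bp G-free cassette), soluble or bead-immobilised template, using HEK293T nuclear extract supplemented with recombinant Gal4-VP16. ATP 60 μM (low), 100 μM, or 500 μM (high); magnesium varied in one series. Transcripts quantified by phosphorimaging.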

[1] = molecular target: Cyclin-dependent kinase 9 (Homo sapiens) (UniProt P50750); experiment: Inhibition of CDK9 in human A549 cells assessed as downregulation of p21 mRNA expression at 2 to 6 uM incubated for 90 mins by RT-qPCR analysis relative to control; assay type: cell-based; details: dose 2-6 µM
Chain of Cyclin-dependent kinase 9 (Homo sapiens) (P50750 whole entry, the tested form may be a part): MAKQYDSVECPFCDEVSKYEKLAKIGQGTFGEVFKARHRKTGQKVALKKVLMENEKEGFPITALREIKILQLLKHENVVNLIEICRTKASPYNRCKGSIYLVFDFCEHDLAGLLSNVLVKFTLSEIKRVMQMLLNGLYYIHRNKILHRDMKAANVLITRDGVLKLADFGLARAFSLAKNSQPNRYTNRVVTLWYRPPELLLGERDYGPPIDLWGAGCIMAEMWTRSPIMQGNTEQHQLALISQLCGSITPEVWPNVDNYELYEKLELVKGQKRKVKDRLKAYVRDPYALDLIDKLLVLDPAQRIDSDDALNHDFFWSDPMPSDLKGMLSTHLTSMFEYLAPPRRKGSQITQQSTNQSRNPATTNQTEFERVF

HCT 116 TP53(-/-) = experiment: Induction of apoptosis in human HCT116-p53-null cells at 10 uM incubated for 24 hrs by Annexin V-FITC/PI staining based flow cytometric analysis; assay type: functional, cell-based
Method in brief: (§2)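 Cells grown at 37°C, 5% CO2 (A549, HeLa, MCF7 in DMEM high glucose; HCT116 in McCoy's 5A; THP1 and primary AML M4 apheresis blasts in RPMI1640), exposed to inhibitor or DMSO for 24 h. Apoptotic fraction by flow cytometry after annexin V-fluorescein/propidium iodide double staining. Means ± SD of three biological replicates; AML blasts from one patient, three technical replicates. Student's t-test versus DMSO/untreated.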

[2] = Inhibition of transcription in human HEK293T cells nuclear extract fused with Gal4-VP16 at 4 uM in presence of ATP by phosphorimaging analysis; assay type: functional; details: HEK-293T; method in brief: as §1
[3] = molecular target: Cyclin-dependent kinase 9 (Homo sapiens) (UniProt P50750); experiment: Inhibition of CDK9 in human HeLa cells assessed as upregulation of serine 7 phosphorylation at 10 uM incubated for 1 hr by chromatin immunoprecipitation assay; assay type: cell-based
[4] = molecular target: Cyclin-dependent kinase 9 (Homo sapiens) (UniProt P50750); experiment: Inhibition of CDK9 in human A549 cells assessed as downregulation of GAPDH mRNA expression at 1 to 10 uM incubated for 90 mins by RT-qPCR analysis relative to control; assay type: cell-based; details: dose 1-10 µM
[5] = molecular target: Mitogen-activated protein kinase kinase kinase kinase 4 (Homo sapiens, UniProt O95819); experiment: Inhibition of MAP4K4 (unknown origin) assessed as residual activity at 10 uM incubated for 120 mins in presence of 33P-ATP by radiometric kinase assay relative to control
Chain of Mitogen-activated protein kinase kinase kinase kinase 4 (O95819 2-1239 limits assumed): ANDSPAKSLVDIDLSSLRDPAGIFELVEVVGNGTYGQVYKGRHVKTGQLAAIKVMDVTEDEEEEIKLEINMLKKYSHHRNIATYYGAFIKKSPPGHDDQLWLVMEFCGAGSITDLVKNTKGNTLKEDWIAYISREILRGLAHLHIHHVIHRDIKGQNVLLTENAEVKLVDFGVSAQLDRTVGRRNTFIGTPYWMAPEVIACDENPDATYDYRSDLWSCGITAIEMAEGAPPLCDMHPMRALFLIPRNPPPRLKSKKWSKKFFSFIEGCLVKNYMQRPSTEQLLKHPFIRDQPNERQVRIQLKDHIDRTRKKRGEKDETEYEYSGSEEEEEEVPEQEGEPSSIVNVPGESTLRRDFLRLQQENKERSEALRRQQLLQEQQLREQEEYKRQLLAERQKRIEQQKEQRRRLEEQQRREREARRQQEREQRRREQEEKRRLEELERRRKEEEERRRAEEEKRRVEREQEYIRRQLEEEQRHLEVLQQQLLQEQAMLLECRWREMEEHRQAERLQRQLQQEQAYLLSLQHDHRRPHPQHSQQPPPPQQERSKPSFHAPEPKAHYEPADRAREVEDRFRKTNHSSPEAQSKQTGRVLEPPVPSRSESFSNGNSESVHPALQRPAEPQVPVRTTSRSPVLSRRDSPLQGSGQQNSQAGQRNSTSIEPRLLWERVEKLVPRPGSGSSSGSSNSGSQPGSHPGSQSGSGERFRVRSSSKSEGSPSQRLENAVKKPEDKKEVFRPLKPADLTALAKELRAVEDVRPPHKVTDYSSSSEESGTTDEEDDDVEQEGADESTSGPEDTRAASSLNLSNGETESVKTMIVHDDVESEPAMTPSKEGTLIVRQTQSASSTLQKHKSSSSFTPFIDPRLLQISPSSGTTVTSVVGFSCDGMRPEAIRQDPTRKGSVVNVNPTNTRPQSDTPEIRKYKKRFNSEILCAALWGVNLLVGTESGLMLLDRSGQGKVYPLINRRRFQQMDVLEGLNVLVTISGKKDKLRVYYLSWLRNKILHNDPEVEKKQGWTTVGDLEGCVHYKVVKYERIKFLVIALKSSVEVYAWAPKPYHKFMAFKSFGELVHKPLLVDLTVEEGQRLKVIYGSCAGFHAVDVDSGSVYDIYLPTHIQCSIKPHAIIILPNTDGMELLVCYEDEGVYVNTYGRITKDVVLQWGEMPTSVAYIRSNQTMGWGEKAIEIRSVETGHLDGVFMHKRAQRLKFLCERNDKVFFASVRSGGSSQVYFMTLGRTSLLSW

[6] = molecular target: Cyclin-dependent kinase 4/cyclin D1 (Homo sapiens, UniProt P11802); experiment: Inhibition of CDK4/Cyclin D1 (unknown origin) using ULight MBP peptide as substrate in presence of ATP incubated for 1 hr by FRET based LANCE Ultra KinaSelect screen assay; assay type: protein-complex assay
Chain of Cyclin-dependent kinase 4/cyclin D1 (P11802 whole entry): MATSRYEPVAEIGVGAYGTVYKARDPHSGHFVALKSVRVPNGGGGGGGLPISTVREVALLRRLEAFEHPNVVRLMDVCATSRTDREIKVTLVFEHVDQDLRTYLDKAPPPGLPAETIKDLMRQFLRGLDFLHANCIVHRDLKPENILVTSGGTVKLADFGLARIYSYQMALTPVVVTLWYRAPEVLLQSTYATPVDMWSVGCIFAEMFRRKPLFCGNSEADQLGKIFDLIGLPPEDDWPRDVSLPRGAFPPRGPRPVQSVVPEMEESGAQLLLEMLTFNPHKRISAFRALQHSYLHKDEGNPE
Chain of Cyclin-dependent kinase 4/cyclin D1 (P24385 whole entry, further chain): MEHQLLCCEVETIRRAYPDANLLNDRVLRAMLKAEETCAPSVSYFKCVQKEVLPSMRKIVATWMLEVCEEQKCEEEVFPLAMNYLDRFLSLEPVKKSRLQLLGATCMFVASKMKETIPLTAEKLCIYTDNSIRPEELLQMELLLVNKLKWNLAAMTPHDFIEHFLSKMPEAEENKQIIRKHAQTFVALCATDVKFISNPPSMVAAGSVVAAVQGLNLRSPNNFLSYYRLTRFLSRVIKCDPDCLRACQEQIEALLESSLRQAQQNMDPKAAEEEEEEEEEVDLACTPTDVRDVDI

HeLa = experiment: Inhibition of RNA synthesis in human HeLa cells stably transfected with luciferase reporter gene at 10 uM incubated for 30 mins followed by doxycycline addition and measured after 60 mins by RT-qPCR analysis relative to control; assay type: functional; details: 1.5 h, time 90 min
Method in brief: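 Stably transfected HeLa cells carrying a tetracycline-inducible luciferase reporter: inhibitor or DMSO for 30 min, then 1 μg/mL doxycycline for 60 min. De novo reporter transcripts measured by RT-qPCR.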

[7] = molecular target: Glycogen synthase kinase-3 alpha (Homo sapiens, UniProt P49840); experiment: Inhibition of GSK3A (unknown origin) assessed as residual activity at 10 uM incubated for 120 mins in presence of 33P-ATP by radiometric kinase assay relative to control
Chain of Glycogen synthase kinase-3 alpha (P49840 2-483 limits assumed): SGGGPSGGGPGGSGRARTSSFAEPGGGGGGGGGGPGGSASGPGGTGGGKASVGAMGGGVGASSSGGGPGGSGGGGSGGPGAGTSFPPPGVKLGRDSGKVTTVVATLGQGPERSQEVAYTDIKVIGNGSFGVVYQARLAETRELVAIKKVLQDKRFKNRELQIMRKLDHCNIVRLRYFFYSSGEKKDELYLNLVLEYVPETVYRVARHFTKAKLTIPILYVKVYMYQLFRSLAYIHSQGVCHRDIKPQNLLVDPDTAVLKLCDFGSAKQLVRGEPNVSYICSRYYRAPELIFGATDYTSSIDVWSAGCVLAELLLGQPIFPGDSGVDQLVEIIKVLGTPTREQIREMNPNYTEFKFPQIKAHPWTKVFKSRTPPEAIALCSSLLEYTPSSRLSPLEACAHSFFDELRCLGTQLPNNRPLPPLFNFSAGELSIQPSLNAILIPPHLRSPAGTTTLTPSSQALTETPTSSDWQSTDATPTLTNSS

A549 = experiment: Induction of apoptosis in human A549 cells at 15 uM incubated for 24 hrs by Annexin V-FITC/PI staining based flow cytometric analysis; assay type: functional, cell-based; method in brief: as §2
CDK6/cyclin D3 = CDK6/cyclin D3 (Homo sapiens, UniProt Q00534); experiment: Inhibition of CDK6/Cyclin D3 (unknown origin) using ULight MBP peptide as substrate in presence of ATP incubated for 1 hr by FRET based LANCE Ultra KinaSelect screen assay; assay type: protein-complex assay
Chain of CDK6/cyclin D3 (P30281 whole entry): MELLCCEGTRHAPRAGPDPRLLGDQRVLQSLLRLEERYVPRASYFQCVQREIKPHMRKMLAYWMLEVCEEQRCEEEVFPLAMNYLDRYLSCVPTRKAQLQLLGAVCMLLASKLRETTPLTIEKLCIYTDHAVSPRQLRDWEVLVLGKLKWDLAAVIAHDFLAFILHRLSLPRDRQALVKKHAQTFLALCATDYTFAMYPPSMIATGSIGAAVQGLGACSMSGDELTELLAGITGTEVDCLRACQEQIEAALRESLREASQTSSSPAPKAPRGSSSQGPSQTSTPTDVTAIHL
Chain of CDK6/cyclin D3 (Q00534 whole entry): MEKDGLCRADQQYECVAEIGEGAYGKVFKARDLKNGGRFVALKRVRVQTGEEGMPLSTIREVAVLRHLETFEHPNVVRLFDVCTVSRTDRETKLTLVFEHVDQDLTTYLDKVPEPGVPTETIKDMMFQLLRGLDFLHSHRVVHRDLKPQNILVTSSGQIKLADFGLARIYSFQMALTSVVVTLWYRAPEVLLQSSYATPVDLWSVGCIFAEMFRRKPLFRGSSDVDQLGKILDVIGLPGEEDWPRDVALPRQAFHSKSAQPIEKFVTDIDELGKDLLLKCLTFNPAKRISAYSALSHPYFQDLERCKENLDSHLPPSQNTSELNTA
Method in brief: (§3)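 Time-resolved FRET kinase assay with purified CDK-cyclin pairs. ULight MBP peptide substrate was 50 nM final. Buffer was 50 mM HEPES-KOH pH 7.5, 10 mM MgCl2, 1 mM EGTA and 2 mM DTT, with ATP at each kinase's KM (CDK2-cyclin A 3 μM). Reactions ran 1 h at room temperature, then 2 nM Eu-labelled anti-phospho antibody was added for detection. IC50 given as mean ± SD.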

[8] = Selectivity ratio of IC50 for inhibition of CDK9/Cyclin T1 (unknown origin) to IC50 for inhibition of CDK6/Cyclin D3 (unknown origin)
[9] = molecular target: CDK9/cyclin T1 (Homo sapiens) (UniProt O60563+P50750); experiment: Inhibition of CDK9/Cyclin T1 (unknown origin) assessed as residual activity at 10 uM incubated for 120 mins in presence of 33P-ATP by radiometric kinase assay relative to control; assay type: protein-complex assay
[10] = molecular target: Cyclin-dependent kinase 9 (Homo sapiens) (UniProt P50750); experiment: Inhibition of CDK9 in human HeLa cells assessed as upregulation of serine 2 phosphorylation at 10 uM incubated for 1 hr by chromatin immunoprecipitation assay; assay type: cell-based
[11] = molecular target: Tyrosine-protein kinase ABL2 (Homo sapiens, UniProt P42684); experiment: Inhibition of ABL2 (unknown origin) incubated for 120 mins in presence of 33P-ATP by radiometric kinase assay
Method in brief: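 Radiometric panel assay, 10-dose mode: serial dilutions from […], in duplicate, at 1 μM ATP. Incubated 120 min at room temperature, then spotted on P81 paper, acid-washed and counted. Values are means.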

[12] = molecular target: Cyclin-dependent kinase 9 (Homo sapiens) (UniProt P50750); experiment: Inhibition of CDK9 in human THP-1 cells assessed as downregulation of RPL31 mRNA expression by RT-qPCR analysis; assay type: cell-based
[13] = Transcription level in human HEK293T cells nuclear extract fused with Gal4-VP16 at 10 uM in presence of ATP by phosphorimaging analysis relative to control; details: HEK-293T
[14] = molecular target: Cyclin-dependent kinase 9 (Homo sapiens) (UniProt P50750); experiment: Inhibition of CDK9 in human HeLa cells assessed as upregulation of RNAPII expression at 10 uM incubated for 1 hr by chromatin immunoprecipitation assay; assay type: cell-based
[15] = molecular target: Cyclin-dependent kinase 9 (Homo sapiens) (UniProt P50750); experiment: Inhibition of CDK9 in human HeLa cells assessed as downregulation of Serine 2 phosphorylation by measuring fold decrease at 10 uM incubated for 60 mins by Western blotting analysis; assay type: cell-based
[16] = molecular target: Cyclin-dependent kinase 1/cyclin B1 (Homo sapiens, UniProt P06493); experiment: Inhibition of CDK1/Cyclin B1 (unknown origin) using ULight MBP peptide as substrate in presence of ATP incubated for 1 hr by FRET based LANCE Ultra KinaSelect screen assay; assay type: protein-complex assay; method in brief: as §3
Chain of Cyclin-dependent kinase 1/cyclin B1 (P06493 whole entry): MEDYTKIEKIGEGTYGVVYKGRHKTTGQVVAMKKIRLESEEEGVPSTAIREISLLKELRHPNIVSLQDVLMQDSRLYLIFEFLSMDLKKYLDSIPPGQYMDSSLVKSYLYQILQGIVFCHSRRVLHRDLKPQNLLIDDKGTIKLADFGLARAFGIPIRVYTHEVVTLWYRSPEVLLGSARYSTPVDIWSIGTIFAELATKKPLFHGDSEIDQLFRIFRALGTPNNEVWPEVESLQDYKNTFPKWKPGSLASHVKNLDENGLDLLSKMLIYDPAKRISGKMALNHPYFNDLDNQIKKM
Chain of Cyclin-dependent kinase 1/cyclin B1 (P14635 whole entry, further chain): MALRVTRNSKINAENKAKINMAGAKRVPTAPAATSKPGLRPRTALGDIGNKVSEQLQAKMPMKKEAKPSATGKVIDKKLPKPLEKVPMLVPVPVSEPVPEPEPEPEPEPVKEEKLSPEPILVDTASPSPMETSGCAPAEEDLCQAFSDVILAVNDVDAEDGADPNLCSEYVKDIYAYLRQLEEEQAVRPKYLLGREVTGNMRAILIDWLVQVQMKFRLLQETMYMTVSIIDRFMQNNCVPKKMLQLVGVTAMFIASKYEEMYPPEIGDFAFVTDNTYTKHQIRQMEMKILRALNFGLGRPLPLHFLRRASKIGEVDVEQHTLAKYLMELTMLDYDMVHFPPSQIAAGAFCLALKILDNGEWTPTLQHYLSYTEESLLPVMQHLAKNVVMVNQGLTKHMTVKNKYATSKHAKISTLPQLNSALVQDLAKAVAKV

[17] = molecular target: Cyclin-dependent kinase 9 (Homo sapiens) (UniProt P50750); experiment: Inhibition of CDK9 in human HeLa cells assessed as upregulation of serine 5 phosphorylation at 10 uM incubated for 1 hr by chromatin immunoprecipitation assay; assay type: cell-based
[18] = Selectivity ratio of IC50 for inhibition of CDK9/Cyclin T1 (unknown origin) to IC50 for inhibition of CDK7/Cyclin H/MAT1 (unknown origin)
[19] = molecular target: Cyclin-dependent kinase 9 (Homo sapiens) (UniProt P50750); experiment: Inhibition of CDK9 in human A549 cells assessed as downregulation of PLK2 mRNA expression at 2 to 6 uM incubated for 90 mins by RT-qPCR analysis relative to control; assay type: cell-based; details: dose 2-6 µM
Leukemia cell = experiment: Induction of apoptosis in human Acute myeloid leukemic cell at > 2 uM incubated for 24 hrs by Annexin V-FITC/PI staining based flow cytometric analysis; assay type: functional; method in brief: as §2

With `COc1ccccc1-c1cc(Nc2cccc(NS(C)(=O)=O)c2)ncn1` the inhibition (HEK-293T) was “Active”, the inhibition [1] was 50% and the Activity (HCT 116 TP53(-/-)) was “Active”. The inhibition at 4 µM [2] was 50%, the inhibition [3] was “Active” and the inhibition [4] was 50%. The Activity [5] was 17.5%, the IC50 [6] was 9.24 µM and the inhibition at 10 µM (HeLa) was 80%. For the same compound, the Activity [7] was 9.5%, the Activity (A549) was “Active” and the IC50 (CDK6/cyclin D3) was > 10 µM. The Ratio IC50 [8] was > 227, the Activity [9] was 6% and the inhibition [10] was “Active”. For the same compound, the IC50 [11] was 3.64 µM, the inhibition [12] was “Active” and the level, % of control at 10 µM [13] was 20%. The inhibition [14] was “Active”, the fold change (FC) [15] was 1.6 and the IC50 [16] was 5.51 µM. For the same compound, the inhibition [17] was “Active”, the Ratio IC50 [18] was > 227 and the inhibition [19] was 50%. The Activity (Leukemia cell) was “Active”.
